What was measured:
[1] = substrate: C[C@@]1(F)[C@H](O)[C@@H](CO)O[C@H]1n1ccc(N)nc1=O; settings: Homo sapiens; Huh-7
[2] = substrate: Nc1ccn([C@@H]2O[C@H](CO)[C@@H](O)[C@H]2F)c(=O)n1; settings: Homo sapiens; Huh-7
[3] = substrate: Nc1ccn([C@H]2C[C@H](O)[C@@H](CO)O2)c(=O)n1; settings: Homo sapiens; Huh-7
[4] = substrate: C[C@@]1(O)[C@H](O)[C@@H](CO)O[C@H]1n1ccc(N)nc1=O; settings: Homo sapiens; Huh-7
[5] = substrate: C[C@@]1(F)[C@H](O)[C@@H](CO)O[C@H]1n1ccc(N)nc1=O; experiment: (§1) Activity of cloned cytidine deaminase in human HuH7 cells at 4 mM by spectrophotometric analysis; format: cell-based; settings: Huh-7
Outline: (§2)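 Recombinant human CDA cloned from Huh-7 cells. Reaction at 30°C in 50 mM Tris-HCl pH 7.5, started by adding enzyme. Deamination was followed spectrophotometrically at wavelengths chosen by substrate level, with Δɛ set per wavelength. Rates came from the linear trace and Beer's law and were fitted to Michaelis-Menten. Highest concentration tested 4 mM.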

[6] = substrate: C[C@@]1(O)[C@H](O)[C@@H](CO)O[C@H]1n1ccc(N)nc1=O; experiment: as §1; format: cell-based; settings: Huh-7
Outline: as §2

[7] = substrate: Nc1ccn([C@@H]2O[C@H](CO)[C@@H](O)[C@H]2F)c(=O)n1; settings: Homo sapiens; Huh-7; remark: listed apart in the source
[8] = substrate: Nc1ccn([C@H]2C[C@H](O)[C@@H](CO)O2)c(=O)n1; settings: Homo sapiens; Huh-7; remark: listed apart in the source
[9] = substrate: Nc1ccn([C@H]2C[C@H](O)[C@@H](COP(=O)(O)O)O2)c(=O)n1; experiment: Ratio of Kcat to Km for cloned deoxycytidylate deaminase in human HepG2 cells by spectrophotometric analysis; format: cell-based
Outline: (§3)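 Recombinant human DCTD cloned from HepG2 cells, 9.3 nM final, with dCMP substrate. Spectrophotometric deamination at 37°C, monitoring absorbance at 290 nm (Δɛ = 1,694 M−1 cm−1). Rates from linear traces were fitted to Michaelis-Menten to obtain Km, kcat and kcat/Km.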

[10] = substrate: C[C@@]1(F)[C@H](O)[C@@H](COP(=O)(O)O)O[C@H]1n1ccc(N)nc1=O; experiment: Ratio of Kcat to Km for cloned deoxycytidylate deaminase in human HepG2 cells by HPLC assay; format: cell-based
Outline: (§4)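 Recombinant His-tagged human DCTD cloned from HepG2 cells. 0.56 μg enzyme in 50 mM Tris-HCl pH 7.5, 2 mM MgCl2, 20 mM β-mercaptoethanol, at 37°C. Samples taken at 5, 10 and 20 min, quenched with HCl and filtered. Nucleotides were resolved by SAX HPLC (KH2PO4 pH 3.5 gradient), detected at 254 nm and quantified against standard curves.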

[11] = substrate: C[C@@]1(F)[C@H](O)[C@@H](COP(=O)(O)O)O[C@H]1n1ccc(N)nc1=O; experiment: Activity of cloned deoxycytidylate deaminase in human HepG2 cells by HPLC assay; format: cell-based
Outline: as §4

[12] = substrate: Nc1ccn([C@H]2C[C@H](O)[C@@H](COP(=O)(O)O)O2)c(=O)n1; experiment: Activity of cloned deoxycytidylate deaminase in human HepG2 cells by spectrophotometric analysis; format: cell-based
Outline: as §3

[13] = substrate: C[C@@]1(F)[C@H](O)[C@@H](COP(=O)(O)O)O[C@H]1n1ccc(=O)[nH]c1=O; experiment: Ratio of Kcat to Km for cloned UMP-CMP kinase in human HuH7 cells assessed as formation of RO2433 diphosphate by spectrophotometry; format: cell-based; settings: Huh-7
Outline: (§5)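 Recombinant human kinase read out by PK/LDH coupling, following NADH oxidation at 340 nm. Rates were measured over varied substrate levels and fitted for steady-state parameters.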

[14] = substrate: C[C@@]1(F)[C@H](O)[C@@H](COP(=O)(O)O)O[C@H]1n1ccc(=O)[nH]c1=O; experiment: Activity of cloned UMP-CMP kinase in human HuH7 cells assessed as formation of RO2433 diphosphate by spectrophotometry; format: cell-based; settings: Huh-7
Outline: as §5

B1: Cytidine deaminase (Homo sapiens), P32320 (protein)
chain: MAQKRPACTLKPECVQQLLVCSQEAKKSAYCPYSHFPVGAALLTQEGRIFKGCNIENACYPLGICAERTAIQKAVSEGYKDFRAIAIASDMQDDFISPCGACRQVMREFGTNWPVYMTKPDGTYIVMTVQELLPSSFGPEDLQKTQ
**Q.** How did the kcat/Km [1] turn out when B1 was run?
**A.** 6.5e-05 µM⁻¹ s⁻¹

**Q.** And the kcat/Km [2]?
**A.** 0.14 µM⁻¹ s⁻¹

**Q.** And the kcat/Km [3]?
**A.** 0.12 µM⁻¹ s⁻¹

**Q.** And the kcat/Km [4]?
**A.** 5.8e-05 µM⁻¹ s⁻¹

**Q.** And the Km [5]?
**A.** 4 mM

**Q.** What about the kcat [5] of the same protein?
**A.** 0.26 s⁻¹

**Q.** And the Km [6]?
**A.** 3.1 mM

**Q.** And the kcat [6]?
**A.** 0.18 s⁻¹

**Q.** What about the Km [7] of the same protein?
**A.** 27 µM

**Q.** And the kcat [7]?
**A.** 3.8 s⁻¹

**Q.** What about the Km [8] of the same protein?
**A.** 41 µM

**Q.** And the kcat [8]?
**A.** 4.8 s⁻¹

B2: Deoxycytidylate deaminase (Homo sapiens), P32321 (protein)
chain: MSEVSCKKRDDYLEWPEYFMAVAFLSAQRSKDPNSQVGACIVNSENKIVGIGYNGMPNGCSDDVLPWRRTAENKLDTKYPYVCHAELNAIMNKNSTDVKGCSMYVALFPCNECAKLIIQAGIKEVIFMSDKYHDSDEATAARLLFNMAGVTFRKFIPKCSKIVIDFDSINSRPSQKLQ
**Q.** With B2 as the protein, how does the kcat/Km [9] read?
**A.** 2.8 µM⁻¹ s⁻¹

**Q.** What about the kcat/Km [10] of the same protein?
**A.** 0.0004 µM⁻¹ s⁻¹

**Q.** What about the Km [11] of the same protein?
**A.** 2000 µM

**Q.** And the kcat [11]?
**A.** 0.82 s⁻¹

**Q.** What about the Km [12] of the same protein?
**A.** 87 µM

**Q.** And the kcat [12]?
**A.** 246 s⁻¹

B3: UMP-CMP kinase (Homo sapiens), P30085 (protein)
chain: MKPLVVFVLGGPGAGKGTQCARIVEKYGYTHLSAGELLRDERKNPDSQYGELIEKYIKEGKIVPVEITISLLKREMDQTMAANAQKNKFLIDGFPRNQDNLQGWNKTMDGKADVSFVLFFDCNNEICIERCLERGKSSGRSDDNRESLEKRIQTYLQSTKPIIDLYEEMGKVKKIDASKSVDEVFDEVVQIFDKEG
**Q.** How did the kcat/Km [13] turn out when B3 was run?
**A.** 0.0091 µM⁻¹ s⁻¹

**Q.** And the Km [14]?
**A.** 870 µM

**Q.** And the kcat [14]?
**A.** 7.9 s⁻¹
